DNA FID counter: compounds displacing fluorescent DNA intercalator, primary screen, artefact control for HCV NS3 helicase inhibitor project, biochemical, FID fluorescence | DNA fluorescent intercalator displacement | inhibition, % at 7.9 µM | 0.17% of 290,000 active; in the data active = inhibition above about 37%;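 also: 0% = vehicle and 100% = reference compound; higher means more ethidium bromide displaced from hairpin DNA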
GRIN3A LBD mod: binders of NR3A ligand-binding domain, primary screen, biophysical, differential scanning fluorimetry, uHTS; Glutamate receptor ionotropic, NMDA 3A (GRIN3A) ligand-binding domain; NR3A LBD differential scanning fluorimetry, Tm shift; 0% = protein alone, 100% = glycine-bound protein; Tm shift relative to glycine control, % at 25 µM; 2.5% of 340,000 active; AID 1259313, 2017;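 active = melting temperature shift of at least 10% of the positive control shift, at one fixed dose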
EBNA-1 inh: EBNA-1 DNA-binding inhibitors, primary screen, biochemical, fluorescence polarization; inhibition, % at 14.8 µM; 0.34% of 300,000 active; AID 1950, 2009; in the data active = inhibition above about 28%
HCV NS3 hel inh: inhibitors of HCV NS3 helicase, primary screen, biochemical, Cy5 molecular beacon fluorescence; Hepatitis C virus NS3 helicase; NS3 helicase DNA unwinding; inhibition, % at 10.9 µM; 0.56% of 290,000 active; AID 1800, 2009;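 active = inhibition above the mean of all tested compounds plus 3 SD, set per campaign, cut at about 35% in these data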;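 also: 0% = DMSO wells and 100% = thioflavine S control wells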
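System: HCV NS3 helicase fragment; control set: DMSO and thioflavine S; technique: Cy5 fluorescence at 0 and 60 min, beacon hairpin quenching; reagent: beacon DNA duplex substrate plus ATP; replicates: singlicate; schedule: 1 h reaction at 25 °C, ATP-initiated; medium: MOPS buffer pH 6.5 with MgCl2, DTT, Tween20, BSA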
ZTA DNA inh: ZTA (EBV) inhibition in EBNA-1 counter-screen; P03206; ZTA-DNA binding, fluorescence polarization; inhibition, % at 11 µM; 0.15% of 320,000 active; AID 2234; in the data active = inhibition above about 33%
Target sequence (P03206 whole entry, looked up): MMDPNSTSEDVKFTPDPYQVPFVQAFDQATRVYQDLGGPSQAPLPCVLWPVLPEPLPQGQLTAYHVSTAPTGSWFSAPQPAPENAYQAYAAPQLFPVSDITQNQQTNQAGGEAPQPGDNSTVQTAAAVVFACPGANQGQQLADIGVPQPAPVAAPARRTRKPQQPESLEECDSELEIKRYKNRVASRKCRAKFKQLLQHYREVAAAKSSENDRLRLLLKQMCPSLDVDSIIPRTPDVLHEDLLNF
FGF22 binding: binders of human FGF22 protein, primary screen, FGF22 synaptogenesis inhibitor project, biophysical, thermal shift, single point; 1.5% of 340,000 active; Fibroblast growth factor 22 (Homo sapiens), Q9HCT0; activity (Tm shift, normalised), % at 9.99 µM; recombinant FGF22 thermal shift, SYPRO orange fluorescence; percent of sucrose octasulfate shift, DMSO zero;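 active = mean Tm shift, scaled 0 neutral to 100 positive control, at about 1.3% or above, every replicate too, limit read from the data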
Target sequence (Q9HCT0 whole entry, looked up): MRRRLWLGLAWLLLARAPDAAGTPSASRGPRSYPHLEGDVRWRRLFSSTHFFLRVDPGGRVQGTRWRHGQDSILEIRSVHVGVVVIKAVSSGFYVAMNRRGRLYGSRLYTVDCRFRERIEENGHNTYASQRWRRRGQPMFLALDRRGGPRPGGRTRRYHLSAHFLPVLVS
Active calls of the source: *; · = no result shown. Most compounds without a hit are left out; they make up all but 3.6% or so of the library.

SMILES | DNA FID counter | GRIN3A LBD mod | EBNA-1 inh | HCV NS3 hel inh | ZTA DNA inh | FGF22 binding
O=C(Nc1ccc(Br)cc1)Nc1ccccc1Cl | 5 | 21* | 1 | -9 | -1 | 0
Cc1cc(C)c(/C([O-])=C(/C(=S)Nc2ccc(SC(F)F)cc2)[n+]2ccccc2)cc1C | -9 | -4 | -6 | -16 | 0 | 0
C[C@H](CO)N1C[C@H](C)[C@H](CN(C)C(=O)Cc2cccnc2)Oc2ncc(C#Cc3ccccc3F)cc2C1=O | · | · | · | · | · | 0
Cc1nc(SCC(=O)NCC2CCCO2)c2c3c(sc2n1)CCC3 (stereo unspecified) | -40 | 20* | · | -6 | · | 0
COc1ccc2nc(NC(=O)c3ccc(F)cc3)sc2c1 | -7 | 10* | 20 | 17 | 19 | 0
CC(C)Oc1ccc(S(=O)(=O)N2CCCCC2)cc1NC(=O)C1CCCC1 | · | 0 | · | · | 0 | 0
COc1ccc(S(=O)(=O)N/N=C\c2ccccc2F)cc1 | -4 | 0 | 2 | -5 | -1 | 0
O=C(c1ccccn1)N1CC(=O)N2[C@H](C1)[C@H](c1ccc(C#CC3CCCC3)cc1)[C@@H]2CO | · | · | · | · | · | 1
O=C(Nc1ccccc1)N[C@@H]1CC[C@H](CCNS(=O)(=O)c2cccc(F)c2)O[C@@H]1CO | · | · | · | · | · | 0
C=CC(C)(C)c1c(O)c(CC=C(C)C)c(O)c2c(=O)c3ccc(O)c(O)c3oc12 | · | 33* | -7 | · | 11 | ·
O=C(O)C1Nc2c(Cl)cc(Cl)c(Cl)c2C2C=CCC12 (stereo unspecified) | -9 | -3 | 0 | 57* | -9 | 0
C[C@@H]1CN([C@@H](C)CO)C(=O)c2cc(NS(=O)(=O)c3ccc(Cl)cc3)ccc2O[C@@H](C)CCCCO[C@H]1CN(C)Cc1ccc(C(F)(F)F)cc1 | · | · | · | · | · | 0
CC1(C)CC(N2CCC(=O)N(C3CC(C)(C)NC(C)(C)C3)C2)CC(C)(C)N1 | 37* | -1 | 7 | 6 | 25 | ·
CCOC(=O)C1=C(c2ccccc2)c2ccccc2OC1C(=O)OCC (stereo unspecified) | · | 1 | · | · | · | 0
NC(=O)c1ccc2nc(NC(=O)c3ccc(N)cc3)sc2c1 | 4 | 14* | · | -6 | · | 0
C[C@@H]1CCCCO[C@@H](CN(C)Cc2ccc3c(c2)OCO3)[C@H](C)CN([C@H](C)CO)C(=O)c2cc(NC(=O)Nc3ccccc3)ccc2O1 | · | · | · | · | · | -1
CCCNC(=O)C[C@@H]1CC[C@H]2[C@@H](COC[C@H](O)CN2C(=O)Nc2ccc3c(c2)OCO3)O1 | · | · | · | · | · | 0
COCC#Cc1cnc2c(c1)C(=O)N([C@H](C)CO)C[C@@H](C)[C@@H](CN(C)C(=O)Nc1cc(F)ccc1F)O2 | · | · | · | · | · | 0
O=C(N[C@H]1CC[C@@H](CCn2cc(-c3ccccc3)nn2)O[C@@H]1CO)c1cnccn1 | · | · | · | · | · | 0
O=[N+]([O-])c1nn(-c2ccc3c(c2)OCCO3)n(O)c1=NCc1ccc(F)cc1Cl | 1 | 1 | 0 | 8 | 3 | 0
CCOc1ccc(Br)cc1C1=CC(=O)C[C@H](c2ccc(OC)cc2)C1 | · | 16* | · | · | 0 | 0
O=C(c1cccnc1Cl)N1CCOCC1 | -2 | -3 | -1 | 9 | -7 | 44*
Cc1ccc(C(=O)NCC(=O)OCC(=O)c2ccc3c(c2)NC(=O)CO3)cc1 | -15 | 0 | 0 | 1 | -1 | ·
Fc1ccc(CNC(=S)NCc2ccccc2)cc1 | -5 | -2 | -15 | -20 | -6 | 0
COc1ccc(CN(C)C[C@@H]2Oc3c(NC(=O)NC4CCCCC4)cccc3C(=O)N([C@H](C)CO)C[C@@H]2C)cc1 | · | · | · | · | · | 0
SMILES | DNA FID counter | GRIN3A LBD mod | EBNA-1 inh | HCV NS3 hel inh | ZTA DNA inh | FGF22 binding
CCCOc1cccc(C(=O)Nc2cccc(NC(=O)c3ccco3)c2)c1 | -20 | 7 | -13 | -7 | -2 | ·
O=[N+]([O-])c1cccc(/C=C/c2nc3ccc([N+](=O)[O-])cc3[nH]2)c1 | 16 | 16* | 3 | -5 | 5 | ·
CCn1c(=O)cc(N2CCOCC2)[nH]c1=O | -1 | -1 | 1 | 10 | -1 | 43*
COc1ccc(/C=N/NC(=O)c2cccc(NC(=O)c3ccccc3Cl)c2)cc1OC | -27 | -2 | -8 | 9 | -21 | 43*
COc1ccc(-c2cnnc(N/N=C/c3ccc(-c4ccc([N+](=O)[O-])cc4)o3)n2)cc1 | 0 | 19* | · | -3 | · | 0
C[C@@H]1CN([C@@H](C)CO)C(=O)c2cccc(NC(=O)NC3CCCCC3)c2O[C@@H]1CN(C)C | · | · | · | · | · | 0
CC(C)CCN1CCN(Cc2cccs2)CC1CCO (stereo unspecified) | 0 | -1 | 1 | 4 | -16 | 43*
CCCn1c(N)c(N(CCOC)C(=O)/C=C/c2ccc(C(=O)OC)cc2)c(=O)[nH]c1=O | -16 | 0 | -4 | 11 | -1 | 43*
COCCNC(=O)C[C@H]1CC[C@@H]2[C@H](COC[C@@H](O)CN2S(=O)(=O)c2ccccc2C)O1 | · | · | · | · | · | 0
COc1ccccc1/C=C(/CC(=O)NCc1ccc2c(c1)OCO2)c1nc2ccccc2s1 | -40 | -1 | 36* | 35 | -1 | ·
CC(O)CNc1nc2sc3c(c2c(=O)n1CCc1ccccc1)CCCCC3 (stereo unspecified) | -22 | -3 | -5 | 1 | 10 | 44*
COCCn1c(Cc2ccccc2)nnc1SCC(=O)NC(C)(C)C | -7 | 0 | -5 | 1 | -8 | ·
C[C@H]1CN([C@@H](C)CO)C(=O)c2cccc(NC(=O)NC3CCCCC3)c2O[C@H]1CN(C)Cc1ccc(C(F)(F)F)cc1 | · | · | · | · | · | 0
COc1ccc(NC(=O)Nc2ccc3c(c2)[C@@H]2C[C@H](CC(=O)N[C@@H](C)c4ccccc4)O[C@H](CO)[C@@H]2O3)cc1 | · | · | · | · | · | 0
Cc1nc(-c2cccc(NC(=O)Cc3ccccc3)c2)cs1 | -13 | 0 | -9 | -8 | -7 | 43*
Cc1cc(C)cc(C(=O)Nc2ccc(NC(=O)c3cccs3)cc2)c1 | -14 | 27* | 1 | -9 | 8 | 0
CO[C@H]1CN(C)C(=O)c2ccc(NC(=O)c3cc(C)on3)cc2OC[C@@H](C)N(C(C)=O)C[C@H]1C | · | · | · | · | · | 0
O=C(C[C@H]1C[C@@H]2c3cc(NC(=O)c4ccc5c(c4)OCO5)ccc3O[C@@H]2[C@@H](CO)O1)NCc1ccc(Oc2ccccc2)cc1 | · | · | · | · | · | 0
C=CCNc1nc(Cl)nc(Nc2ccc(OC)cc2OC)n1 | -7 | 2 | 6 | 2 | 17 | 43*
